The nature of data set [1]: Cmax in iv dosed mouse plasma measured after 10 mins. In kind it is ADME, organism-based. Also on record: route intravenous, time 10 min.
Data set [2] concerns Human immunodeficiency virus 1. As to the kind of experiment: Inhibition of recombinant HIV1 integrase mediated strand transfer activity at 0.1 to 333 uM in presence of U5A/U5B2 and [gamma-32P]ATP. The conditions noted are these: dose microM 0.1-333. An outline of the steps: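 HIV-1 integrase strand-transfer reaction run with increasing inhibitor concentrations from 100 nM to 333 µM, with raltegravir as positive control, and the strand-transfer efficiency was measured.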

The nature of data set [3]: Octanol/water partition coefficient, logD of the compound at pH 7.4 by shake flask method. In kind it is physicochemical.
The test system of data set [4] is Human immunodeficiency virus 1. As to the kind of experiment: Antiviral activity against HIV1 LAI infected in human HeLa-P4 cells harboring a stably integrated LTR-linked LacZ reporter gene assessed as inhibition of viral replication preincubated with cells for 2 hrs followed by viral infection and measured after 48 hrs of compound challenge by CPRG based beta-galactosidase assay. In kind it is functional, organism-based. For orientation: A reporter such as luciferase makes a cellular process visible.

The nature of data set [5]: Metabolic stability in CD1 mouse liver microsomes assessed as half life of compound at 1 uM and measured up to 60 mins in presence of NADPH by LC-MS analysis. The format is ADME, Microsome. (Liver microsomes are vesicles of endoplasmic reticulum, rich in cytochrome P450 enzymes.)
Data set [6] is described as follows: Cmax in po dosed mouse plasma measured after 10 mins. The format is ADME, organism-based. Also on record: route oral, time 10 min.
In data set [7] the target is Human immunodeficiency virus type 1 reverse transcriptase (Human immunodeficiency virus 1, UniProt Q72547). As to the kind of experiment: Inhibition of wild-type recombinant HIV-1 subtype B reverse transcriptase p66/p51 heterodimer expressed in Escherichia coli using calf thymus DNA and [3H]-deoxythymidine 5'-triphophaste as substrate measured after 15 mins by liquid scintillation counting method. An outline of the steps:
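Inhibition measured with subtype B wild-type HIV-1 RT in an in vitro susceptibility assay; nevirapine and AZT as positive controls.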

Data set [8] is described as follows: Thermodynamic solubility of compound in PBS at pH 7.4 incubated for 24 hrs under shaking condition by HPLC analysis. The format is physicochemical. The conditions noted are these: read-out: Therm_solubility.
Data set [9] in a line: Stability in CD-1 mouse plasma assessed as parent compound remaining at 1 uM measured up to 60 mins by LC-MS/MS analysis. The format is ADME, cell-free. The conditions noted are these: read-out: Stabilty.
A short description of data set [10]: Plasma protein binding in mouse at 1 uM incubated for 4 hrs by rapid equilibrium dialysis method. The conditions noted are these: read-out: PPB (converted). In kind it is ADME, cell-free. (In general: In equilibrium dialysis free small molecules cross a membrane that holds back macromolecules.)
Data set [11] concerns Human immunodeficiency virus 1. As to the kind of experiment: Antiviral activity against HIV1 LAI infected in human HeLa-P4 cells harboring a stably integrated LTR-linked LacZ reporter gene assessed as inhibition of viral replication at 50 uM preincubated with cells for 2 hrs followed by viral infection and measured after 48 hrs of compound challenge by CPRG based beta-galactosidase assay relative to control. In kind it is functional. The settings on record: Human immunodeficiency virus 1, LAI, HeLaP4. In short, it runs like this: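 Single-concentration screen: HeLa P4 cells (stably integrated LTR–LacZ reporter) infected with HIV-1 Laï and incubated 48 h with compound at 50 µM; zidovudine as positive control.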

For data set [12], the system named is Human immunodeficiency virus 1. As to the kind of experiment: Antiviral activity against HIV1 LAI infected in human MT2 cells assessed as suppression of viral replication up to 50 uM pre-incubated with cells for 2 hr before viral infection and measured after 3 days of cultivation by RT-PCR analysis. The settings on record: dose microM <=50, time 3.0 day. The format is functional, organism-based.

Data set [13] can be described thus: Cytotoxicity against human HeLa-P4 cells at 50 uM […] by MTS assay relative to control. The format is cell-based. The settings on record: hela p4, 50 µM.
Setting [14] is: Human immunodeficiency virus 1, LAI, HeLaP4, read-out: EC50.

Here are results for 29 compounds from ChEMBL document CHEMBL4699410, “Discovery, SAR study and ADME properties of methyl 4-amino-3-cyano-1-(2-benzyloxyphenyl)-1H-pyrazole-5-carboxylate as an HIV-1 replication inhibitor” (RSC Med Chem, 2020).

Values after ≈ are worked out from the molar mass of the structure shown. Active and inactive are the calls of the source.

Regarding `COC(=O)c1c(N)c(C#N)nn1-c1ccccc1OCc1ccccc1`, the values for the Cmax in data set [1] and in data set [6] were 238 ng/mL and 18 ng/mL, respectively. The inhibition result in data set [2] was “inactive”. Besides, in [3], the logD was determined as 3.69. The results for the EC50 in [4] (setting [14]) and in [4] (hela p4) were 19.4 µM and “Dose-dependent effect”, respectively. In addition, the half-life at 1 µM in [5] came to 3 min. The IC50 in data set [7] was more than 1000 µM. The solubility thermodynamic at 24 h in data set [8] worked out at 9.6 µM (≈ 3.34 µg/mL). For the same compound, in [9], the remaining at 1 h, 1 µM is 100%. The fraction unbound at 4 h, 1 µM in [10] was 0.05. The inhibition at 50 µM in data set [11] was found to be 63%. The result in data set [12] was Active. Also, the Activity in data set [13] is on record as 9%.
On to `COC(=O)c1c(N)c(C#N)nn1-c1ccc(OC)cc1`, for which, in [11], the inhibition at 50 µM was less than 30%. The compound also came in with an Activity in data set [13] of 14.6%.
For `COC(=O)c1c(N)c(C#N)nn1-c1ccccc1` the same measures were less than 30% and 7%.
As to `COC(=O)c1c(N)c(C#N)nn1-c1ccccc1[N+](=O)[O-]`, the inhibition at 50 µM in [11] was determined as 42%. The compound also registered an Activity in [13] of 0%.
For the compound `COC(=O)c1c(N)c(C#N)nn1-c1cccc(C(=O)OC(C)(C)C)c1`, the inhibition at 50 µM in data set [11] is 36%. This compound also came in with an Activity in [13] of 0%.
On to `COC(=O)c1c(N)c(C#N)nn1-c1ccc([N+](=O)[O-])cc1`, for which the inhibition at 50 µM in [11] turned out to be 43%. This compound had an Activity in data set [13] of 0%.
Taken in the same sequence, the figures for `C#Cc1cccc(-n2nc(C#N)c(N)c2C(=O)OC)c1` were less than 30% and 14%.
In the case of `COC(=O)c1c(N)c(C#N)nn1-c1cccc(F)c1`, the inhibition at 50 µM in data set [11] was 48%. The compound also gave an Activity in data set [13] of 0%.
In the case of `C#Cc1ccccc1-n1nc(C#N)c(N)c1C(=O)OC`, the inhibition at 50 µM in [11] is less than 30%. Also, in data set [13], the Activity turned out to be 7%.
For the compound `COC(=O)c1c(N)c(C#N)nn1-c1ccccc1Br`, in [11], the inhibition at 50 µM came out at 32%. Moreover, in [13], the Activity worked out at 4.8%.
With `COC(=O)c1c(N)c(C#N)nn1-c1cccc([N+](=O)[O-])c1`, in [11], the inhibition at 50 µM turned out to be 47%. In [13], the Activity is recorded as 0%.
As to `COC(=O)c1c(N)c(C#N)nn1-c1cccc(OCc2ccccc2)c1`, the Cmax in [1] is 241 ng/mL. In addition, in data set [3], the logD came to 3.84. Further, the concentration giving a half-maximal response (EC50) was 15.2 µM in [4] (setting [14]) and “Dose-dependent effect” in data set [4] (hela p4). Moreover, in [5], the half-life at 1 µM came to 4.6 min. Also, the solubility thermodynamic at 24 h in data set [8] was found to be 1.03 µM (≈ 0.359 µg/mL). Further, the remaining at 1 h, 1 µM in [9] came out at 100%. In [11], the inhibition at 50 µM amounted to 65%. Also, the result in data set [12] was Active. In [13], this compound came in with an Activity of 11%.
Consider `COC(=O)c1c(N)c(C#N)nn1-c1cccc(OC)c1`, for which, in [11], the inhibition at 50 µM was less than 30%. The compound further displayed an Activity in data set [13] of 6%.
Take `COC(=O)c1c(N)c(C#N)nn1-c1ccc(F)cc1`: the inhibition at 50 µM in data set [11] is less than 30%. The same compound registered an Activity in data set [13] of 6%.
Turning to `C[C@H](Cn1cnc2c(N)ncnc21)OCP(=O)(O)O` [TENOFOVIR ANHYDROUS], the EC50 in [4] (setting [14]) came out at 13.3 µM.
As to `COC(=O)c1c(N)c(C#N)nn1-c1cccc(Br)c1`, the inhibition at 50 µM in data set [11] was found to be 42%. In data set [13], this compound showed an Activity of 9%.
On to `COC(=O)c1c(N)c(C#N)nn1-c1ccccc1C(=O)OC(C)(C)C`, for which the inhibition at 50 µM in data set [11] is less than 30%. This compound displayed an Activity in data set [13] of 2.8%.
Turning to `COC(=O)c1c(N)c(C#N)nn1-c1cccc(C(F)(F)F)c1`, the inhibition at 50 µM in data set [11] is less than 30%. In data set [13], this compound came in with an Activity of more than 15%.
On to `COC(=O)c1c(N)c(C#N)nn1-c1ccc(C(F)(F)F)cc1`, for which the inhibition at 50 µM in data set [11] was less than 30%. In data set [13], this compound had an Activity of 14%.
For `COC(=O)c1c(N)c(C#N)nn1-c1ccc(Br)cc1` the same measures were 67% and more than 15%.
Take `COC(=O)c1c(N)c(C#N)nn1-c1ccc(C(=O)OC(C)(C)C)cc1`: the inhibition at 50 µM in [11] turned out to be 47%. This compound registered an Activity in [13] of 14%.
As to `COC(=O)c1c(N)c(C#N)nn1-c1ccc(Cl)cc1`, the inhibition at 50 µM in [11] came to 56%. This compound came in with an Activity in [13] of more than 15%.
Regarding `COC(=O)c1c(N)c(C#N)nn1-c1ccccc1I`, the inhibition at 50 µM in data set [11] was less than 30%. In addition, the Activity in [13] is listed as more than 15%.
As for `COC(=O)c1c(N)c(C#N)nn1-c1ccc(OCc2ccccc2)cc1`, the inhibition at 50 µM in [11] was less than 30%. In data set [13], this compound came in with an Activity of 3.8%.
As for `COC(=O)c1c(N)c(C#N)nn1-c1ccccc1OC`, the inhibition at 50 µM in data set [11] is less than 30%. Moreover, the Activity in data set [13] came out at 9.2%.
Regarding `COC(=O)c1c(N)c(C#N)nn1-c1ccccc1F`, the inhibition at 50 µM in data set [11] was less than 30%. For the same compound, the Activity in [13] amounted to 3.6%.
As to `COC(=O)c1c(N)c(C#N)nn1-c1ccccc1Cl`, the inhibition at 50 µM in data set [11] was found to be 30%. The Activity in [13] is 2.4%.
Consider `COC(=O)c1c(N)c(C#N)nn1-c1cccc(Cl)c1`, for which the inhibition at 50 µM in [11] was less than 30%. In [13], this compound showed an Activity of 11%.
Consider `COC(=O)c1c2nc(-c3cccc(Br)c3)cc(N)c2nn1-c1cccc(OC)c1`, for which the inhibition at 50 µM in data set [11] was determined as 54%. In data set [13], this compound came in with an Activity of 2%.

For orientation: Cmax means the maximum level reached in the sampled fluid or tissue. Broadly, the inhibition is the relative decrease from the control value, in per cent. The term logD denotes the decadic logarithm of the distribution of all forms, ionised or not, between an organic phase and buffer at a given pH. The low end stands for a more hydrophilic compound, the high end for a more lipophilic compound. The term EC50 denotes the concentration at which the effect is half-maximal. A word on the half-life: it is the time needed for the level to fall by half in the phase considered. As usually defined, the IC50 is the concentration that gives 50% inhibition.
